In article PMC3954500 (Journal of Medicinal Chemistry, 2014):

What was measured:
hA3AR = biological target: T1, hA3AR (Homo sapiens, UniProt P0DMS8); assay: cAMP functional assay at the hA3AR expressed in CHO cells; assay type: cell-based; details: for Emax at 10 µM: CHO, read-out: maximal stimulation of cAMP formation / % activation relative to the full agonist 16 (= 100%); for functional behaviour at hA3AR: cAMP assay, CHO cells
T1 sequence (P0DMS8 1-318): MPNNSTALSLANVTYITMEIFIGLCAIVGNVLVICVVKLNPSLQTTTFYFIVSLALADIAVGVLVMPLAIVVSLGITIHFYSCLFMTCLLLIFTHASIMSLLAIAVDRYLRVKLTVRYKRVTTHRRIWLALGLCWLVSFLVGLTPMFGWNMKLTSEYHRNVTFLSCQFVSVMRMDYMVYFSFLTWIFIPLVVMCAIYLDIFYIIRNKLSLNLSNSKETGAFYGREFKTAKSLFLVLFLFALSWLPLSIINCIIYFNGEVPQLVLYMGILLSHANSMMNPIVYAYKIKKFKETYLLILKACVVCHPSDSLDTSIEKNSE
Outline: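 Recombinant hA3AR-CHO cells, plated 24 h, washed with DMEM/50 mM HEPES pH 7.4. Treated with agonists and/or test compound plus rolipram (10 μM) and adenosine deaminase (3 units/mL); forskolin (10 μM) added at 45 min, incubation continued 15 min. Lysed with ice-cold 0.1 M HCl. cAMP quantified by PKA competition with [3H]cAMP (2 nM), GF/C filtration, scintillation, against cAMP standard curve. Mean ± SEM.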

A1, A2A, and A3ARs = details: read-out: EC50 for activation of A1, A2A, and A3ARs; ref [5]; cited from earlier work
A2BAR = details: read-out: EC50 for activation of A2BAR; ref [5]; cited from earlier work
hA2AAR = hA2AAR (Homo sapiens, UniProt P29274); assay: Radioligand binding at hA2AAR; details: 4a versus truncated 4′-thioadenosine derivative 2
hA2AAR, sequence (P29274 whole entry, the tested form may be a part): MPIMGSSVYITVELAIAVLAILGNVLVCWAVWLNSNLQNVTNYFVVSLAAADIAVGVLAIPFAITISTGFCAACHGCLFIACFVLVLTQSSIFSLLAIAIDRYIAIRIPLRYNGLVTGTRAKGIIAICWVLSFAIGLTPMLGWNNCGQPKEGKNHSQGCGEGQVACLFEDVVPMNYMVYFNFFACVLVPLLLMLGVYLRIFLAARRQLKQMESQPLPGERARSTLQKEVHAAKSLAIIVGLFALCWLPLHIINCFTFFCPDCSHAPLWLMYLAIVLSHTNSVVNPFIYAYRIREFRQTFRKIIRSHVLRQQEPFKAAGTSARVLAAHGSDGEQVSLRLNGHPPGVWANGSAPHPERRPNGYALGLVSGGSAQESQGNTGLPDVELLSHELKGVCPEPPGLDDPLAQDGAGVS

| Compound | Emax at 10 µM (hA3AR) | functional behaviour at hA3AR (hA3AR) | further results |
| --- | --- | --- | --- |
| CCCCC#Cc1nc(NCC)c2ncn([C@H]3[C@H](O)[C@H](O)[C@@H]4C[C@@H]43)c2n1 [4c, (1R,2R,3S,4R,5S)-4-(6-(ethylamino)-2-(hex-1-ynyl)-9H-purin-9-yl)bicyclo[3.1.0]hexane-2,3-diol] | 15.5 ± 6.7% | partial agonists |  |
| CCCCC#Cc1nc(NC)c2ncn([C@H]3[C@H](O)[C@H](O)[C@@H]4C[C@@H]43)c2n1 [4b] |  | partial agonist |  |
| CCCCC#Cc1nc(N)c2ncn([C@H]3[C@H](O)[C@H](O)[C@@H]4C[C@@H]43)c2n1 [4a, (1R,2R,3S,4R,5S)-4-(6-Amino-2-(hex-1-ynyl)-9H-purin-9-yl)bicyclo[3.1.0]hexane-2,3-diol] |  |  | fold less potent than 2 in binding affinity at the hA2AAR (hA2AAR): 14 fold and ≈ 14 fold |
| CCCCC#Cc1nc(NCc2cccc(F)c2)c2ncn([C@H]3[C@H](O)[C@H](O)[C@@H]4C[C@@H]43)c2n1 [4i, (1R,2R,3S,4R,5S)-4-(6-(3-Fluorobenzylamino)-2-(hex-1-ynyl)-9H-purin-9-yl)bicyclo[3.1.0] hexane-2,3-diol] | 18.9 ± 7.5% | partial agonists |  |
| CCCCC#Cc1nc(NCc2cccc(Br)c2)c2ncn([C@H]3[C@H](O)[C@H](O)[C@@H]4C[C@@H]43)c2n1 [4g, (1R,2R,3S,4R,5S)-4-(6-(3-Bromobenzylamino)-2-(hex-1-ynyl)-9H-purin-9-yl)bicyclo[3.1.0]hexane-2,3-diol] |  | antagonists |  |

Now from value to compound, other results behind:

| Emax at 10 µM (hA3AR) | functional behaviour at hA3AR (hA3AR) | Compound | further results |
| --- | --- | --- | --- |
|  | antagonists | CCCCC#Cc1nc(NCc2cccc(I)c2)c2ncn([C@H]3[C@H](O)[C@H](O)[C@@H]4C[C@@H]43)c2n1 [4f, (1R,2R,3S,4R,5S)-4-(6-(3-Iodobenzylamino)-2-(hex-1-ynyl)-9H-purin-9-yl)bicyclo[3.1.0]hexane-2,3-diol] |  |
|  | antagonists | CCCCC#Cc1nc(NCc2cccc(Cl)c2)c2ncn([C@H]3[C@H](O)[C@H](O)[C@@H]4C[C@@H]43)c2n1 [4h, (1R,2R,3S,4R,5S)-4-(6-(3-Chlorobenzylamino)-2-(hex-1-ynyl)-9H-purin-9-yl)bicyclo[3.1.0] hexane-2,3-diol] |  |
| 27.1 ± 14.6% | partial agonists | CCCCC#Cc1nc(NC2CCCC2)c2ncn([C@H]3[C@H](O)[C@H](O)[C@@H]4C[C@@H]43)c2n1 [4e, (1R,2R,3S,4R,5S)-4-(6-(Cyclopentylamino)-2-(hex-1-ynyl)-9H-purin-9-yl)bicyclo[3.1.0]hexane-2,3-diol] |  |
| 19.8 ± 4.6% | partial agonists | CCCCC#Cc1nc(NC2CC2)c2ncn([C@H]3[C@H](O)[C@H](O)[C@@H]4C[C@@H]43)c2n1 [4d, (1R,2R,3S,4R,5S)-4-(6-(Cyclopropylamino)-2-(hex-1-ynyl)-9H-purin-9-yl)bicyclo[3.1.0]hexane-2,3-diol] |  |
